# In ChEMBL document CHEMBL2034883, “Asperjinone, a nor-neolignan, and terrein, a suppressor of ABCG2-expressing breast cancer cells, from thermophilic Aspergillus terreus” (J Nat Prod, 2012):
# The source made the active and inactive calls. No cut-off for these calls is given here.
# Columns and labels:
# MCF7 [1] = assay: Cytotoxicity against human MCF7 cells at 100 uM after 96 hrs by MTT assay; type: functional, cell-based
# MCF7 [2] = assay: Cytotoxicity against human MCF7 cells assessed as suppression of SP-positive cells at 10 uM after 90 mins by Hoechst staining-based FACS analysis (reference value: 2.71%); type: functional
# MCF7 [3] = assay: Induction of apoptosis in human MCF7 cells assessed as late apoptotic cells at 10 nM after 96 hrs by annexinV/propidium iodide staining-based flow cytometric analysis (reference value: 5.02 %); type: functional
# MCF7 [4] = assay: Cytotoxicity against human MCF7 cells assessed as suppression of SP-positive cells at 1 nM after 90 mins by Hoechst staining-based FACS analysis (reference value: 2.71%); type: functional
# Summary of the method: (§1)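 Side-population assay. MCF-7 cells (1 × 10^6) trypsinized, washed three times in PBS and resuspended in HBSS with 2% FBS and 10 mM HEPES. Incubated with Hoechst 33342 (5 μg/mL) at 37 °C for 90 min with or without compound (1 or 10 nM). FTC (10 μM) used as control. SP fraction gated by flow cytometry. At least three independent experiments.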
# MCF7 [5] = assay: Induction of apoptosis in human MCF7 cells assessed as early apoptotic cells at 10 nM after 96 hrs by annexinV/propidium iodide staining-based flow cytometric analysis (reference value: 3.05 %); type: functional
# MCF7 [6] = assay: Induction of apoptosis in human MCF7 cells assessed as viable cells at 10 nM after 96 hrs by annexinV/propidium iodide staining-based flow cytometric analysis (reference value: 89 %); type: functional; conditions: MCF7, 96 h, read-out: Activity
# MCF7 [7] = assay: Induction of apoptosis in human MCF7 cells assessed as necrotic cells at 10 nM after 96 hrs by annexinV/propidium iodide staining-based flow cytometric analysis (reference value: 2.89 %); type: functional
# MCF7 [8] = assay: Cytotoxicity against ABCG2-positive human MCF7 cells after 96 hrs by Western blot analysis; type: functional, cell-based; conditions: in the assay text read “FACS analysis” for “Western blot analysis”
# Summary of the method: (§2)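 ABCG2+ subpopulation counted by flow cytometry. MCF-7 cells (2.0 × 10^4) treated 96 h, trypsinized, washed in PBS and resuspended in HBSS with 2% FBS and 10 mM HEPES (10^6/100 μL). Labelled with anti-ABCG2 (5D3) for 30 min, then PE anti-mouse IgG for 15 min. PI (2 μg/mL) added to exclude dead cells. Total ABCG2+ cell number reported as mean ± SD of at least three independent experiments.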
# MCF7 [9] = assay: Cytotoxicity against human MCF7 cells assessed as suppression of SP-positive cells at 10 nM after 90 mins by Hoechst staining-based FACS analysis (reference value: 2.71%); type: functional; summary of the method: as §1
# MCF7 [10] = assay: Growth inhibition of human MCF7 cells at 1 nM after 96 hrs by MTT assay; type: functional; conditions: MCF7, 96 h, read-out: GI
# MCF7 [11] = assay: Induction of apoptosis in human MCF7 cells assessed as late apoptotic cells at 1 nM after 96 hrs by annexinV/propidium iodide staining-based flow cytometric analysis (reference value: 5.02 %); type: functional
# MCF7 [12] = assay: Down regulation of ABCG2 expression in human MCF7 cells at 1 nM after 96 hrs by Western blot analysis; type: functional, cell-based
# Summary of the method: (§3)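 MCF-7 cells (2.0 × 10^5) exposed to 1 nM for 24, 48, 72 and 96 h; 10 nM paclitaxel as control. Lysed in RIPA (pH 8) with protease and phosphatase inhibitors; 40 μg protein per lane run on 10% SDS-PAGE and transferred to PVDF. Blocked in 5% milk/TBST 1 h; primary antibody overnight at 4 °C. Anti-ABCG2 1:100, anti-PARP and anti-caspase-7 each 1:1000. ECL detection.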
# MCF7 [13] = assay: Down regulation of Akt expression in human MCF7 cells at 1 nM after 6 hrs by Western blot analysis; type: functional, cell-based
# Summary of the method: (§4)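 MCF-7 cells (2.0 × 10^5) exposed to 1 nM for 1, 3 and 6 h; 10 μM LY294002 as positive control. RIPA lysates, 40 μg per lane, 10% SDS-PAGE and PVDF transfer. Probed overnight at 4 °C with anti-Akt and anti-phospho-Akt Ser473 (1:1000 each), with β-actin (1:10000) as loading control. ECL detection.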
# MCF7 [14] = assay: Cytotoxicity against human MCF7 cells after 48 hrs by MTT assay; conditions: MCF7, 48 h
# MCF7 [15] = assay: Induction of apoptosis in human MCF7 cells assessed as PARP cleavage at 1 nM after 96 hrs by Western blot analysis; type: functional, cell-based; summary of the method: as §3
# PANC-1 = assay: Cytotoxicity against human PANC1 cells after 96 hrs by MTT assay; type: functional, cell-based; conditions: PANC-1, 96 h
# HepG2 = assay: Cytotoxicity against human HepG2 cells after 96 hrs by MTT assay; type: functional, cell-based; conditions: HepG2, 96 h
# MCF7 [16] = assay: Induction of apoptosis in human MCF7 cells assessed as early apoptotic cells at 1 nM after 96 hrs by annexinV/propidium iodide staining-based flow cytometric analysis (reference value: 3.05 %); type: functional
# MCF7 [17] = assay: Induction of apoptosis in human MCF7 cells assessed as caspase 7 cleavage at 1 nM after 96 hrs by Western blot analysis; type: functional, cell-based; summary of the method: as §3
# MCF7 [18] = assay: Cytotoxicity against ABCG2-positive human MCF7 cells at 1 nM after 96 hrs by Western blot analysis; type: functional, cell-based; conditions: in the assay text read “FACS analysis” for “Western blot analysis”; summary of the method: as §2
# MCF7 [19] = assay: Cytotoxicity against ABCG2-positive human MCF7 cells at 10 nM after 96 hrs by Western blot analysis; type: functional, cell-based; conditions: in the assay text read “FACS analysis” for “Western blot analysis”; summary of the method: as §2
# MCF7 [20] = assay: Induction of apoptosis in human MCF7 cells assessed as viable cells at 1 nM after 96 hrs by annexinV/propidium iodide staining-based flow cytometric analysis (reference value: 89 %); type: functional; conditions: MCF7, 96 h, read-out: Activity
# MCF7 [21] = assay: Induction of apoptosis in human MCF7 cells assessed as necrotic cells at 1 nM after 96 hrs by annexinV/propidium iodide staining-based flow cytometric analysis (reference value: 2.89 %); type: functional
# MCF7 [22] = assay: Inhibition of PI3K-mediated Akt phosphorylation at Ser473 in human MCF7 cells at 1 nM after 6 hrs by Western blot analysis; type: cell-based; summary of the method: as §4
# MCF7 [23] = assay: Down regulation of ABCG2 expression in human MCF7 cells at 1 nM after 96 hrs by Western blot analysis
structure (smiles),measurement,setting,value
CC1(C)OC1Cc1cc(CC2=C(c3ccc(O)cc3)C(=O)OC2=O)ccc1O (configuration not stated),Activity,MCF7 [1],inactive
COC(=O)[C@@]1(Cc2ccc(O)c(CC=C(C)C)c2)OC(=O)C(O)=C1c1ccc(O)cc1,Activity,MCF7 [1],inactive
COC(=O)[C@]1(Cc2ccc3c(c2)C[C@H](C(C)(C)O)O3)OC(=O)C(O)=C1c1ccc(O)cc1,Activity,MCF7 [1],inactive
COC(=O)[C@]1(Cc2ccc3c(c2)C[C@H](O)C(C)(C)O3)OC(=O)C(O)=C1c1ccc(O)cc1,Activity,MCF7 [1],inactive
COC(=O)c1cc(O)cc(OC)c1C(=O)c1c(O)c(Cl)c(C)c(Cl)c1O,Activity,MCF7 [1],inactive
COC(=O)c1cc(O)cc(OC)c1Oc1c(Cl)c(C)c(Cl)c(O)c1C(=O)O,Activity,MCF7 [1],inactive
COC(=O)c1cc(O)cc(OC)c1Oc1c(Cl)c(C)c(Cl)c(O)c1C(=O)OC,Activity,MCF7 [1],inactive
COC(=O)c1cc(O)cc(OC)c1Oc1cc(C)cc(O)c1C(=O)O,Activity,MCF7 [1],inactive
COc1cc(COC(C)=O)cc2c1C(=O)c1c(O)cc(O)cc1C2=O,Activity,MCF7 [1],inactive
COc1cc(O)cc(C(=O)O)c1C(=O)c1c(O)c(Cl)c(C)c(Cl)c1O,Activity,MCF7 [1],inactive
COc1cc(O)cc2c1C(=O)c1c(O)cc(C)cc1C2=O,Activity,MCF7 [1],inactive
COc1ccc2c3c([nH]c2c1)[C@H](C=C(C)C)N1C(=O)[C@@H]2CCCN2C(=O)[C@@H]1C3 [FUMITREMORGIN],Activity,MCF7 [2],0.81%
CC(=O)O[C@H]1C(=O)[C@@]2(C)[C@H]([C@H](OC(=O)c3ccccc3)[C@]3(O)C[C@H](OC(=O)[C@H](O)[C@@H](NC(=O)c4ccccc4)c4ccccc4)C(C)=C1C3(C)C)[C@]1(OC(C)=O)CO[C@@H]1C[C@@H]2O [PACLITAXEL],Activity,MCF7 [3],9.34%
same,Activity,MCF7 [4],1.71%
same,Activity,MCF7 [5],15.6%
same,viability at 0.01 µM,MCF7 [6],72.1%
same,Activity,MCF7 [7],2.91%
same,Activity,MCF7 [8],Dose-dependent effect
same,Activity,MCF7 [9],1.65%
C/C=C/C1=CC(=O)[C@@H](O)[C@@H]1O [TERREIN],Activity,MCF7 [3],7.92%
same,Activity,MCF7 [4],0.77%
same,inhibition of growth at 0.001 µM,MCF7 [10],70%
same,Activity,MCF7 [11],8.89%
same,Activity,MCF7 [5],24%
same,Activity,MCF7 [12],Active
same,Activity,MCF7 [13],Active
same,IC50,MCF7 [14],1.1 nM
same,Activity,MCF7 [15],Active
same,IC50,PANC-1,9800 nM
same,viability at 0.01 µM,MCF7 [6],65.6%
same,IC50,HepG2,66.8 nM
same,Activity,MCF7 [16],29.6%
same,Activity,MCF7 [17],Active
same,Activity,MCF7 [18],Active
same,Activity,MCF7 [7],2.48%
same,Activity,MCF7 [19],Active
same,viability at 0.001 µM,MCF7 [20],59.7%
same,Activity,MCF7 [21],1.89%
same,inhibition,MCF7 [22],Active
same,Activity,MCF7 [8],Dose-dependent effect
same,Activity,MCF7 [9],0.89%
same,Activity,MCF7 [23],Active
